ChEMBL document CHEMBL1126608
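Throughout, for ID50: in vivo guinea pig assay: antimuscarinic effect measured as reduced salivation after carbachol stimulation.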

The molecules below were run against Muscarinic acetylcholine receptor (Homo sapiens) (UniProt P20309+P08173+P11229+P08172+P08912). Details: Cavia porcellus.
For C=CCN1CCN(CC(=O)C(O)(c2ccccc2)C2CCC2)CC1 (stereo unspecified), the ID50 was 20.4 mg/kg.
With O=C(CN1CCN(C2CCC2)CC1)C(O)(c1ccccc1)C1CCC1 (stereo unspecified) the ID50 was 18.3 mg/kg.
O=C(CN1CCNCC1)C(O)(c1ccccc1)C1CCC1 (stereo unspecified) showed an ID50 of 1.65 mg/kg.
C=CCCN1CCN(CC(=O)C(O)(c2ccccc2)C2CCC2)CC1 (stereo unspecified) showed an ID50 of 27.2 mg/kg.
Molecule O=C(CN1CCN(Cc2ccccc2)CC1)C(O)(c1ccccc1)C1CCCC1 (stereo unspecified) has an ID50 of 0.24 mg/kg.
O=C(CN1CCN(Cc2ccccc2)CC1)C(O)(c1ccccc1)c1ccccc1 was tested, and the ID50 was > 100 mg/kg.
CC(C)CC(O)(C(=O)CN1CCN(Cc2ccccc2)CC1)c1ccccc1 (stereo unspecified) showed an ID50 of 43.4 mg/kg.
CC(C)=CCN1CCN(CC(=O)C(O)(c2ccccc2)C2CCC2)CC1 (stereo unspecified) showed an ID50 of 4.9 mg/kg.
O=C(CN1CCN(Cc2ccccc2)CC1)C(O)(c1ccccc1)C1CC1 (stereo unspecified) showed an ID50 of 9.9 mg/kg.
Work on O=C(CN1CCN(Cc2cccc(Cl)c2)CC1)C(O)(c1ccccc1)C1CCC1 (stereo unspecified) yielded an ID50 of 8.3 mg/kg.
In the case of C=CCN1CCN(CC(=O)C(O)(c2ccccc2)C2CCCCC2)CC1 (stereo unspecified), the ID50 is reported as 21 mg/kg.
With CN1CCN(CC(=O)C(O)(c2ccccc2)C2CCC2)CC1 (stereo unspecified) the ID50 was 0.72 mg/kg.
With COc1ccc(CN2CCN(CC(=O)C(O)(c3ccccc3)C3CCC3)CC2)cc1 (stereo unspecified) the ID50 was 10.8 mg/kg.
For O=C(CN1CCN(Cc2ccccc2)CC1)C(O)(c1ccccc1)C1CCCCC1 (stereo unspecified), the ID50 was 4.38 mg/kg.
CCCN1CCN(CC(=O)C(O)(c2ccccc2)C2CCC2)CC1 (stereo unspecified) showed an ID50 of 31.1 mg/kg.
Work on N#CCN1CCN(CC(=O)C(O)(c2ccccc2)C2CCC2)CC1 (stereo unspecified) yielded an ID50 of 35.7 mg/kg.
Cc1ccc(CN2CCN(CC(=O)C(O)(c3ccccc3)C3CCC3)CC2)cc1 (stereo unspecified) gave an ID50 of 8.4 mg/kg.
In the case of O=C(CN1CCN(C/C=C\c2ccccc2)CC1)C(O)(c1ccccc1)C1CCC1 (stereo unspecified), the ID50 is reported as 1.2 mg/kg.
O=C(CN1CCN(Cc2ccc(Cl)cc2)CC1)C(O)(c1ccccc1)C1CCC1 (stereo unspecified) gave an ID50 of 9.8 mg/kg.
With O=C(CN1CCN(Cc2ccc([N+](=O)[O-])cc2)CC1)C(O)(c1ccccc1)C1CCC1 (stereo unspecified) the ID50 was 21 mg/kg.
Molecule O=C(CN1CCN(CCO)CC1)C(O)(c1ccccc1)C1CCC1 (stereo unspecified) has an ID50 of 4.93 mg/kg.
O=C(CN1CCN(Cc2cccs2)CC1)C(O)(c1ccccc1)C1CCC1 (stereo unspecified) gave an ID50 of 25 mg/kg.

What follows are molecules tested against T1, Muscarinic acetylcholine receptor M2 (Homo sapiens) (UniProt P08172) (assay: Antagonist activity against muscarinic M2 receptor from guinea pig atria; Non competitive). Details: Cavia porcellus; filed as antagonist; target entry is the homologue from another species.
T1 sequence (whole entry): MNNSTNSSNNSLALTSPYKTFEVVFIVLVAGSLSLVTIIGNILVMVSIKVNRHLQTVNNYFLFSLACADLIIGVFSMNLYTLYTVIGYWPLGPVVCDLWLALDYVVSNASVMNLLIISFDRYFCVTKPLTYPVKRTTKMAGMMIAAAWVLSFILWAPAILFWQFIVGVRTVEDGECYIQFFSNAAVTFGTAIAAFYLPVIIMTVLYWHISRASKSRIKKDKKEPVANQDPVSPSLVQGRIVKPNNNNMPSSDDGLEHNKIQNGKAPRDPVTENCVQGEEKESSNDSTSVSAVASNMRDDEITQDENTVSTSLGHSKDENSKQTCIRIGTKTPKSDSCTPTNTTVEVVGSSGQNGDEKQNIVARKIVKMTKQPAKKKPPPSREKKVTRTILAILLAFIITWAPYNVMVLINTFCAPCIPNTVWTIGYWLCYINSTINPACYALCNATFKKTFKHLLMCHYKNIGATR
Format: functional
Outline: (§1)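 Isolated guinea pig right atria in Krebs-Henseleit buffer; cumulative carbachol concentration-rate response curves before and after at least three increasing antagonist concentrations (5-min preincubation). Responses as % of maximal carbachol-induced rate inhibition without antagonist.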
In the case of C=CCCN1CCN(CC(=O)C(O)(c2ccccc2)C2CCC2)CC1 (stereo unspecified), the Kb is reported as “Non-competitive antagonist”.

What follows are molecules tested against Muscarinic acetylcholine receptor M3 (Cavia porcellus) (UniProt Q8VH26) (assay: Antagonist activity against muscarinic M3 receptor from guinea pig ileum). Details: not given.
Sequence of Muscarinic acetylcholine receptor M3 (Cavia porcellus) (Q8VH26 1-587): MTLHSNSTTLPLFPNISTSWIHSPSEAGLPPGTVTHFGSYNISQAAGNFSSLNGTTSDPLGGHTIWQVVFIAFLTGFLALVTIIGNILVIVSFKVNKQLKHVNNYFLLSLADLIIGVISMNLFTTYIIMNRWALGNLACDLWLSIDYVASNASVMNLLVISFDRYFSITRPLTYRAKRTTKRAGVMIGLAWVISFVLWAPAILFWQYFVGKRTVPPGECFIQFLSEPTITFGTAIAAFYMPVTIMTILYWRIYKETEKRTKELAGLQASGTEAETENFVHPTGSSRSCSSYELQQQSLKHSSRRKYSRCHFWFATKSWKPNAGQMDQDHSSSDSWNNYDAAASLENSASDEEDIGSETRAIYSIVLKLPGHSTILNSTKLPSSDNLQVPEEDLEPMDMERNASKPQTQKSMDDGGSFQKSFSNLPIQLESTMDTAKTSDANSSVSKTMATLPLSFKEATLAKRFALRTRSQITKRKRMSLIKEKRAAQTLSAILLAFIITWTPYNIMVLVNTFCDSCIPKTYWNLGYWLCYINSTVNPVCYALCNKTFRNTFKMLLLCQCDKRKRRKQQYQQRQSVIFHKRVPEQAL
Format: functional, tissue-based
Outline: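 Longitudinal guinea pig ileum strips suspended in oxygenated Krebs buffer; carbachol concentration-response curves with or without at least three increasing antagonist concentrations (5-min preincubation). Contraction as % of maximal carbachol response without antagonist.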
C=CCN1CCN(CC(=O)C(O)(c2ccccc2)C2CCC2)CC1 (stereo unspecified) gave a Kb of 60 nM.
O=C(CN1CCN(C2CCC2)CC1)C(O)(c1ccccc1)C1CCC1 (stereo unspecified) showed a Kb of 230 nM.
With O=C(CN1CCNCC1)C(O)(c1ccccc1)C1CCC1 (stereo unspecified) the Kb was 87 nM.
C=CCCN1CCN(CC(=O)C(O)(c2ccccc2)C2CCC2)CC1 (stereo unspecified) gave a Kb of 35.6 nM.
With O=C(CN1CCN(Cc2ccccc2)CC1)C(O)(c1ccccc1)C1CCCC1 (stereo unspecified) the Kb was 2.6 nM.
O=C(CN1CCN(Cc2ccccc2)CC1)C(O)(c1ccccc1)c1ccccc1 was tested, and the Kb was 6 nM.
CC(C)CC(O)(C(=O)CN1CCN(Cc2ccccc2)CC1)c1ccccc1 (stereo unspecified) showed a Kb of 171 nM.
Molecule CC(C)=CCN1CCN(CC(=O)C(O)(c2ccccc2)C2CCC2)CC1 (stereo unspecified) has a Kb of 22 nM.
Molecule O=C(CN1CCN(Cc2ccccc2)CC1)C(O)(c1ccccc1)C1CC1 (stereo unspecified) has a Kb of 24 nM.
O=C(CN1CCN(Cc2cccc(Cl)c2)CC1)C(O)(c1ccccc1)C1CCC1 (stereo unspecified) was tested, and the Kb was 27 nM.
C=CCN1CCN(CC(=O)C(O)(c2ccccc2)C2CCCCC2)CC1 (stereo unspecified) showed a Kb of 25.6 nM.
Work on CN1CCN(CC(=O)C(O)(c2ccccc2)C2CCC2)CC1 (stereo unspecified) yielded a Kb of 13 nM.
For COc1ccc(CN2CCN(CC(=O)C(O)(c3ccccc3)C3CCC3)CC2)cc1 (stereo unspecified), the Kb was 27.9 nM.
For O=C(CN1CCN(Cc2ccccc2)CC1)C(O)(c1ccccc1)C1CCCCC1 (stereo unspecified), the Kb was 12 nM.
CCCN1CCN(CC(=O)C(O)(c2ccccc2)C2CCC2)CC1 (stereo unspecified) was tested, and the Kb was 673 nM.
For N#CCN1CCN(CC(=O)C(O)(c2ccccc2)C2CCC2)CC1 (stereo unspecified), the Kb was 2710 nM.
Molecule Cc1ccc(CN2CCN(CC(=O)C(O)(c3ccccc3)C3CCC3)CC2)cc1 (stereo unspecified) has a Kb of 11 nM.
O=C(CN1CCN(C/C=C\c2ccccc2)CC1)C(O)(c1ccccc1)C1CCC1 (stereo unspecified) was tested, and the Kb was 9.92 nM.
In the case of O=C(CN1CCN(Cc2ccc(Cl)cc2)CC1)C(O)(c1ccccc1)C1CCC1 (stereo unspecified), the Kb is reported as 16 nM.
O=C(CN1CCN(Cc2ccc([N+](=O)[O-])cc2)CC1)C(O)(c1ccccc1)C1CCC1 (stereo unspecified) was tested, and the Kb was 105 nM.
O=C(CN1CCN(CCO)CC1)C(O)(c1ccccc1)C1CCC1 (stereo unspecified) was tested, and the Kb was 185 nM.
O=C(CN1CCN(Cc2cccs2)CC1)C(O)(c1ccccc1)C1CCC1 (stereo unspecified) gave a Kb of 43.8 nM.

The molecules below were run against T1, Muscarinic acetylcholine receptor M2 (Homo sapiens) (assay: Antagonist activity against muscarinic M2 receptor from guinea pig atria). Details: Cavia porcellus; target entry is the homologue from another species.
Format: functional
Outline: as §1
With C=CCN1CCN(CC(=O)C(O)(c2ccccc2)C2CCC2)CC1 (stereo unspecified) the Kb was 299 nM.
O=C(CN1CCN(C2CCC2)CC1)C(O)(c1ccccc1)C1CCC1 (stereo unspecified) gave a Kb of 1800 nM.
With O=C(CN1CCNCC1)C(O)(c1ccccc1)C1CCC1 (stereo unspecified) the Kb was 940 nM.
In the case of O=C(CN1CCN(Cc2ccccc2)CC1)C(O)(c1ccccc1)C1CCCC1 (stereo unspecified), the Kb is reported as 78 nM.
With O=C(CN1CCN(Cc2ccccc2)CC1)C(O)(c1ccccc1)c1ccccc1 the Kb was 1460 nM.
In the case of CC(C)CC(O)(C(=O)CN1CCN(Cc2ccccc2)CC1)c1ccccc1 (stereo unspecified), the Kb is reported as > 3000 nM.
Molecule CC(C)=CCN1CCN(CC(=O)C(O)(c2ccccc2)C2CCC2)CC1 (stereo unspecified) has a Kb of 305 nM.
Work on O=C(CN1CCN(Cc2ccccc2)CC1)C(O)(c1ccccc1)C1CC1 (stereo unspecified) yielded a Kb of 225 nM.
O=C(CN1CCN(Cc2cccc(Cl)c2)CC1)C(O)(c1ccccc1)C1CCC1 (stereo unspecified) gave a Kb of 380 nM.
For C=CCN1CCN(CC(=O)C(O)(c2ccccc2)C2CCCCC2)CC1 (stereo unspecified), the Kb was 425 nM.
In the case of CN1CCN(CC(=O)C(O)(c2ccccc2)C2CCC2)CC1 (stereo unspecified), the Kb is reported as 79 nM.
For COc1ccc(CN2CCN(CC(=O)C(O)(c3ccccc3)C3CCC3)CC2)cc1 (stereo unspecified), the Kb was 263 nM.
For O=C(CN1CCN(Cc2ccccc2)CC1)C(O)(c1ccccc1)C1CCCCC1 (stereo unspecified), the Kb was 282 nM.
In the case of CCCN1CCN(CC(=O)C(O)(c2ccccc2)C2CCC2)CC1 (stereo unspecified), the Kb is reported as 1190 nM.
In the case of N#CCN1CCN(CC(=O)C(O)(c2ccccc2)C2CCC2)CC1 (stereo unspecified), the Kb is reported as > 30000 nM.
Cc1ccc(CN2CCN(CC(=O)C(O)(c3ccccc3)C3CCC3)CC2)cc1 (stereo unspecified) gave a Kb of 82 nM.
O=C(CN1CCN(C/C=C\c2ccccc2)CC1)C(O)(c1ccccc1)C1CCC1 (stereo unspecified) was tested, and the Kb was 2.3 nM.
In the case of O=C(CN1CCN(Cc2ccc(Cl)cc2)CC1)C(O)(c1ccccc1)C1CCC1 (stereo unspecified), the Kb is reported as 515 nM.
O=C(CN1CCN(Cc2ccc([N+](=O)[O-])cc2)CC1)C(O)(c1ccccc1)C1CCC1 (stereo unspecified) showed a Kb of 2700 nM.
O=C(CN1CCN(CCO)CC1)C(O)(c1ccccc1)C1CCC1 (stereo unspecified) was tested, and the Kb was 2350 nM.
O=C(CN1CCN(Cc2cccs2)CC1)C(O)(c1ccccc1)C1CCC1 (stereo unspecified) showed a Kb of 491 nM.
